Laboratory results as given in ChEMBL document CHEMBL1821568, “Conjugates of 3α-methoxyserrat-14-en-21β-ol (PJ-1) and 3β-methoxyserrat-14-en-21β-ol (PJ-2) as cancer chemopreventive agents” (Eur J Med Chem, 2011).

Experiments:
Raji [1] = test: Inhibition of TPA-induced EBV-early antigen activation in human Raji cells assessed as EA activation at 100 molar ratio after 48 hrs relative to control; type: cell-based; details: human gammaherpesvirus 4
How it was run: (§1)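 Raji cells (non-producer sub-line, spontaneous EA under 0.1%) at 1×10^6/mL, incubated 37 °C for 48 h with n-butyric acid (4 mmol), TPA (32 pmol in DMSO) and compound in DMSO. Dose expressed as mol ratio to TPA (1000, 500, 100, 10). EA-positive cells were detected by indirect immunofluorescence with NPC patient serum, at least 500 cells counted. Assays were run in triplicate. Results are relative to butyrate+TPA control (100%). IC50 given in nM.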

Mus musculus [2] = species: Mus musculus; test: Toxicity in ICR mouse assessed as change in body weight at 85 nmol; type: organism-based; details: in vivo
Mus musculus [3] = species: Mus musculus; test: Toxicity in ICR mouse assessed as lesional damage at 85 nmol; type: organism-based; details: in vivo
Mus musculus [4] = species: Mus musculus; test: Toxicity in ICR mouse assessed as ulcer at 85 nmol; type: organism-based; details: in vivo
Mus musculus [5] = test: Inhibition of DMBA-induced and TPA-promoted carcinogenesis in ICR mouse assessed as reduction of mouse bearing papillomas width at 85 nmol administered 1 hr before TPA treatment measured after 20 weeks; type: functional
How it was run: (§2)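 Female SPF ICR mice, 6 weeks old, 15 per group, backs shaved. Initiation was one topical dose of DMBA (390 nmol) in acetone 0.1 mL. Promotion was TPA (1.7 nmol) twice weekly, with compound given topically at 85 nmol. Papilloma incidence and papillomas per mouse were followed to week 20, and tumor length and width were recorded. Significance was set at P<0.05 versus the DMBA/TPA control.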

Raji [6] = test: Inhibition of TPA-induced EBV-early antigen activation in human Raji cells assessed as EA activation at 500 molar ratio after 48 hrs relative to control; type: cell-based; parameters: scale not given: the % may be the effect or the level left; details: human gammaherpesvirus 4; how it was run: as §1
[7] = Inhibition of TPA-induced EBV-early antigen activation in human Raji cells assessed as EA activation after 48 hrs; type: cell-based, human gammaherpesvirus 4; how it was run: as §1
Raji [8] = test: Inhibition of TPA-induced EBV-early antigen activation in human Raji cells assessed as EA activation at 10 molar ratio after 48 hrs relative to control; type: cell-based; parameters: scale not given: the % may be the effect or the level left; details: human gammaherpesvirus 4; how it was run: as §1
Mus musculus [9] = test: Toxicity in ICR mouse assessed as edema at 85 nmol; type: organism-based; details: in vivo
Mus musculus [10] = species: Mus musculus; test: Toxicity in ICR mouse assessed as erosion at 85 nmol; type: organism-based; details: in vivo
Mus musculus [11] = test: Inhibition of DMBA-induced and TPA-promoted carcinogenesis in ICR mouse assessed as reduction of mouse bearing papillomas at 85 nmol administered 1 hr before TPA treatment measured after 20 weeks; type: functional; how it was run: as §2
Mus musculus [12] = test: Inhibition of DMBA-induced and TPA-promoted carcinogenesis in ICR mouse assessed as reduction of mouse bearing papillomas length at 85 nmol administered 1 hr before TPA treatment measured after 20 weeks; type: functional; how it was run: as §2
Mus musculus [13] = test: Inhibition of DMBA-induced and TPA-promoted carcinogenesis in ICR mouse assessed as reduction of mouse bearing papillomas at 85 nmol administered 1 hr before TPA treatment measured after 10 to 15 weeks; type: functional; how it was run: as §2
[14] = Cytotoxicity against human Raji cells carrying EBV genome assessed as cell viability at 1000 molar ratio by trypan blue staining method; type: cell-based; details: read-out: Activity
How it was run: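 Raji cells (EBV genome-carrying, in RPMI-1640 with 10% FBS) at 1×10^6/mL, incubated 48 h at 37 °C with n-butyric acid (4 mmol), TPA (32 pmol) and test compound in DMSO. Viability scored by Trypan Blue staining. Molar ratio means mol of compound per mol of TPA (32 pmol).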

Raji [15] = test: Inhibition of TPA-induced EBV-early antigen activation in human Raji cells assessed as EA activation at 1000 molar ratio after 48 hrs relative to control; type: cell-based; parameters: scale not given: the % may be the effect or the level left; details: human gammaherpesvirus 4; how it was run: as §1

IC50 [7] [µM]	Structure (SMILES)	EA activation relative to control (Raji [1]) [%]	Activity (Mus musculus [2])	Activity (Mus musculus [3])	Activity (Mus musculus [4])	Activity (Mus musculus [5]) [mm]	Activity (Raji [6]) [%]	Activity (Raji [8]) [%]	Activity (Mus musculus [9])	Activity (Mus musculus [10])	inhibition (INH) (Mus musculus [11]) [%]	Activity (Mus musculus [12]) [mm]	inhibition (INH) (Mus musculus [13]) [%]	viability at 1000 molar ratio [14] [%]	Activity (Raji [15]) [%]
0.23	CO[C@@H]1CC[C@@]2(C)[C@@H](CC[C@@]3(C)C[C@]45CC[C@@H]6C(C)(C)[C@H](OC(=O)CC(C)(C)C(=O)O)CC[C@@]6(C)[C@@]4(CC[C@@H]32)O5)C1(C)C	68.4	Non-toxic	Non-toxic	Non-toxic	17	26.6	89.6	Non-toxic	Non-toxic	93.3	18	26.6	60	0
0.285	CO[C@H]1CC[C@@]2(C)[C@@H](CC[C@@]3(C)CC4=CC[C@H]5C(C)(C)[C@H](OC(=O)CCC(=O)O)CC[C@]5(C)[C@H]4CC[C@@H]32)C1(C)C	69.5					33.6	93.8						60	0
0.455	CO[C@H]1CC[C@@]2(C)[C@@H](CC[C@@]3(C)CC4=CC[C@H]5C(C)(C)[C@H](OC(=O)CCC(=O)Oc6ccc(-c7coc8cc(O)cc(O)c8c7=O)cc6)CC[C@]5(C)[C@H]4CC[C@@H]32)C1(C)C	79.6					45.2	100						60	12
0.495	CO[C@H]1CC[C@@]2(C)[C@@H](CC[C@@]3(C)CC4=CC[C@H]5C(C)(C)[C@H](OC(=O)CCC(=O)Oc6ccc(-c7coc8cc(O)ccc8c7=O)cc6)CC[C@]5(C)[C@H]4CC[C@@H]32)C1(C)C	82.6					49.4	100						60	15
0.449	CC1(C)CC[C@]2(C(=O)O)CC[C@]3(C)C(=CC[C@@H]4[C@@]5(C)CC[C@H](O)C(C)(C)[C@@H]5CC[C@]43C)[C@@H]2C1 [OLEANOLIC_ACID]	80					30	100							12.7
0.281	CO[C@@H]1CC[C@@]2(C)[C@@H](CC[C@@]3(C)CC4=CC[C@H]5C(C)(C)[C@H](OC(=O)CCC(=O)O)CC[C@]5(C)[C@H]4CC[C@@H]32)C1(C)C	68.3					32.4	92.4						60	0
0.47	CO[C@H]1CC[C@@]2(C)[C@@H](CC[C@@]3(C)CC4=CC[C@H]5C(C)(C)[C@H](OC(=O)CCC(=O)Oc6ccc([C@@H]7CC(=O)c8c(O)cc(O)cc8O7)cc6)CC[C@]5(C)[C@H]4CC[C@@H]32)C1(C)C	80					47.3	100						60	14
0.498	CO[C@@H]1CC[C@@]2(C)[C@@H](CC[C@@]3(C)CC4=CC[C@H]5C(C)(C)[C@H](OC(=O)CCC(=O)Oc6ccc(-c7coc8cc(O)ccc8c7=O)cc6)CC[C@]5(C)[C@H]4CC[C@@H]32)C1(C)C	83.4					50.3	100						60	15.8

The remaining lines, values behind:

Structure (SMILES)	IC50 [7] [µM]	EA activation relative to control (Raji [1]) [%]	Activity (Mus musculus [2])	Activity (Mus musculus [3])	Activity (Mus musculus [4])	Activity (Mus musculus [5]) [mm]	Activity (Raji [6]) [%]	Activity (Raji [8]) [%]	Activity (Mus musculus [9])	Activity (Mus musculus [10])	inhibition (INH) (Mus musculus [11]) [%]	Activity (Mus musculus [12]) [mm]	inhibition (INH) (Mus musculus [13]) [%]	viability at 1000 molar ratio [14] [%]	Activity (Raji [15]) [%]
CO[C@H]1CC[C@@]2(C)[C@@H](CC[C@@]3(C)CC4=CC[C@H]5C(C)(C)[C@H](OC(=O)c6cc(O)c(O)c(O)c6)CC[C@]5(C)[C@H]4CC[C@@H]32)C1(C)C	0.29	71.3	Non-toxic	Non-toxic	Non-toxic	15	36.5	91.5	Non-toxic	Non-toxic	86.6	18	20	60	2.2
CO[C@H]1CC[C@@]2(C)[C@@H](CC[C@@]3(C)CC4=CC[C@H]5C(C)(C)[C@H](OC(=O)CN)CC[C@]5(C)[C@H]4CC[C@@H]32)C1(C)C	0.449	80.3					42.5	100						60	12
COc1c(O)cc(C(=O)O[C@@H]2CC[C@]3(C)[C@H]4CC[C@H]5[C@@](C)(CC[C@H]6C(C)(C)[C@@H](OC)CC[C@@]65C)CC4=CC[C@H]3C2(C)C)cc1O	0.375	72.5					37.8	93.4						60	4.7
CO[C@@H]1CC[C@@]2(C)[C@@H](CC[C@@]3(C)CC4=CC[C@H]5C(C)(C)[C@H](OC(=O)CCC(=O)Oc6ccc(-c7coc8cc(O)cc(O)c8c7=O)cc6)CC[C@]5(C)[C@H]4CC[C@@H]32)C1(C)C	0.458	81					45.9	100						60	12.2
CO[C@H]1CC[C@@]2(C)[C@@H](CC[C@@]3(C)CC4=CC[C@H]5C(C)(C)[C@H](OC(=O)CN6CCCCC6)CC[C@]5(C)[C@H]4CC[C@@H]32)C1(C)C	0.46	82					46.3	100						60	13.5
CO[C@@H]1CC[C@@]2(C)[C@@H](CC[C@@]3(C)CC4=CC[C@H]5C(C)(C)[C@H](OC(=O)CC(C)(C)C(=O)O)CC[C@]5(C)[C@H]4CC[C@@H]32)C1(C)C	0.251	67.5	Non-toxic	Non-toxic	Non-toxic	14	29.7	91.5	Non-toxic	Non-toxic	80	16	13.3	60	0
CO[C@@H]1CC[C@@]2(C)[C@@H](CC[C@@]3(C)CC4=CC[C@H]5C(C)(C)[C@H](OC(=O)CCC(=O)Oc6ccc([C@@H]7CC(=O)c8c(O)cc(O)cc8O7)cc6)CC[C@]5(C)[C@H]4CC[C@@H]32)C1(C)C	0.473	81					48.7	100						60	14.3
CO[C@H]1CC[C@@]2(C)[C@@H](CC[C@@]3(C)CC4=CC[C@H]5C(C)(C)[C@H](OC(=O)CC(C)(C)C(=O)O)CC[C@]5(C)[C@H]4CC[C@@H]32)C1(C)C	0.248	67					28.5	90.3						60	0
